Source: PubChem (several laboratories)
Only some compounds are listed: those with a hit (about 2.2% of all), similar ones and a draw of the others.
Rev-RRE block: HIV Rev-RRE protein-RNA interaction inhibition; actives 0.79% (n = 97,000); inhibition, % at 8 µM; P05866; Rev peptide-RRE RNA binding, FRET;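 active = inhibition above the screen-wide mean plus 3 SD, cut at about 35% in these data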;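 note: 0% = median DMSO wells and 100% = median Neomycin B control wells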
Target sequence (P05866 whole entry, looked up): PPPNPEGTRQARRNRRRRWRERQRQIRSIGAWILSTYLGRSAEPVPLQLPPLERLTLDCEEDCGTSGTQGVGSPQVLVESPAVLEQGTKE
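Test system: Cy5-tagged RRE RNA duplex with fluorescein-tagged Rev peptide | Read-out: % inhibition of FRET ratio versus controls | Probe or stimulus: Labelled Rev peptide | Incubation: 5 min RNA-compound premix plus 15 min binding step, 25 °C | Technique: FRET fluorescence readout | Benchmarks: DMSO low control, neomycin B high control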
PLK1 PBD inh: Plk1 (human) PBD binding inhibition; AID 693; Plk1 PBD phosphopeptide binding, fluorescence polarization; actives 0.13% (n = 97,000); P53350; inhibition, %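 (tested at about 20 µM)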; in the data active = inhibition above about 34%, passing the limit was not always enough
cytoskel mod: alters cytoskeleton assembly in HUVEC cells. AID 836. inhibition, % at 2 µM. actives 0.18% (n = 91,000). HUVEC TNFa F-actin phalloidin imaging, high content;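 active = inhibition above the batch mean plus 3 SD and confirmed as a hit by visual image inspection, cut at about 30% in these data, passing the limit was not always enough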
PLK1 inh: PLK1 (human) kinase inhibition | P53350 | recombinant PLK1 kinase, TR-FRET peptide phosphorylation | inhibition, % at 10 µM | actives 0.53% (n = 97,000) | AID 619;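 active = inhibition of 50% or more in the single-concentration screen; inactive = inhibition below 50%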;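 note: 0% = DMSO max control and 100% = H-89 dihydrochloride min control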
FAK inh: inhibitors of human focal adhesion kinase | Q05397 | biochemical FAK kinase activity assay | inhibition, %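 (tested at 7 µM)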 | actives 0.84% (n = 97,000) | AID 727; in the data active = inhibition above about 19%;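 note: 0% = DMSO and 100% = reference compound high control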
E-sel TNF inh: blocks E-selectin expression induced by TNF alpha; HUVEC TNFa-induced E-selectin immunofluorescence, high content; inhibition, % at 2 µM; actives 0.71% (n = 120,000);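 active = inhibition above the batch mean plus 3 SD, and confirmed as a hit on visual image review, cut at about 43% in these data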;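 note: 0% = TNF-stimulated DMSO wells and 100% = unstimulated control wells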
An asterisk follows results filed as active; . = no result shown; [ ] = remark or other dose.

SMILES | Rev-RRE block | PLK1 PBD inh | cytoskel mod | PLK1 inh | FAK inh | E-sel TNF inh
COc1cc2cc3c(N)c(C(=O)Nc4sc(C)c(C)c4C#N)sc3nc2cc1OC | 99.5*[fluorescence artefact?] | -11.0 | -9.6 | -10.5 | 1.5 | 20.5
CCN1CCN(CCNC(=O)C2CCCN(Cc3nc(-c4cccc(Cl)c4)oc3C)C2)CC1 (stereo unspecified) | 0.1 | -2.7 | . | 57.0* | 0.9 | .
Cc1ccc(NC(=O)CCC(=O)NNC(=O)c2ccccc2[N+](=O)[O-])c(C)c1 | . | . | . | . | . | 0.5
Cc1nonc1C1CCCN1C(=O)c1cc(COc2ccc(F)cc2Cl)on1 (stereo unspecified) | . | . | . | . | . | -3.6
CCOC(=O)c1c(NC(C)=O)sc2c(O)cccc12 | . | . | . | . | . | 56.2*
O=C(CSc1ncn(-c2ccccc2)n1)Nc1ccc2c(c1)OCCO2 | . | . | . | . | . | 72.1*
O=C(Nc1ccc2c(c1)OCO2)C1CC(=O)N(c2ccc3c(c2)OCCO3)C1 (stereo unspecified) | . | . | . | . | . | -20.2
Cc1ccc(CNC(=O)C2CCN(S(=O)(=O)c3c(C)noc3/C=C/c3ccco3)CC2)cc1 | 12.8 | 24.2 | -13.6 | -6.6 | 4.1 | 57.4*
Cc1noc(C)c1C(=O)NC(C)c1ccc(Cl)cc1Cl (stereo unspecified) | . | . | . | . | . | -16.1
O=C(N/N=C/c1ccc(OCC(=O)N2CCCCC2)cc1)c1ccccc1 | -3.5 | -2.2 | -14.0 | -11.8 | -1.4 | -5.9
CC(C)(O)C#Cc1ccc(C(=O)NC(CCCNC(N)=O)C(=O)O)s1 (stereo unspecified) | . | . | . | . | . | 3.8
CC(=O)c1c(N2CCN(c3ccccn3)CC2)nc(=S)n(-c2ccccc2)c1C | . | . | . | . | . | -22.6
N#C/C(=C/c1ccc(N2CCOCC2)o1)c1ccc(Cl)cc1 | 112.6*[fluorescence artefact?] | -126.8 | 15.8 | -6.0 | 1.4 | -35.0
CCN1CC=C2C(C1)C(c1ccc(Cl)s1)C(C#N)=C(N)C2(C#N)C#N (stereo unspecified) | 86.8*[fluorescence artefact?] | -37.2 | -20.6 | 9.0 | -7.7 | -5.2
Cc1oc(-c2ccccc2)cc1C(=O)Nc1cccc(C(=O)O)c1 | 2.5 | -10.6 | 12.9 | -13.7 | -1.5 | -8.1
Cc1nc(-n2[nH]c3c(c2=O)CCCC3)[nH]c(=O)c1Cc1ccccc1 | 86.5*[fluorescence artefact?] | -23.2 | -27.7 | -6.9 | -3.6 | 16.3
COc1ccc(C(=O)C(CN2CCOCC2)c2ccccc2)cc1F (stereo unspecified) | -0.3 | 11.6 | 15.5 | -1.6 | -2.7 | 62.4*
Cc1cc(C)c(NC(=O)CN2C(=O)NC3(CCCCC3)C2=O)c(Cl)c1 | 8.1 | -4.1 | -0.3 | -11.6 | 1.0 | .
Cc1ccc(S(=O)(=O)N[C@H](C(=O)Oc2ccc3c(C(F)(F)F)cc(=O)oc3c2)c2ccccc2)cc1 | 58.2* | 12.3 | -25.8 | -13.5 | 5.2 | -16.9
CSc1nnc2ccc(-c3ccccn3)nn12 | . | . | . | . | . | -34.4
Cc1ccc(NC(=O)C2CCCN(S(=O)(=O)c3c(C)noc3C)C2)nc1 (stereo unspecified) | -1.7 | 24.6 | 33.4 | -8.6 | -0.8 | 65.3*
CC(=O)N1C(=O)C(=C2C=C(C)OC(C)=C2)c2ccccc21 | 110.2*[fluorescence artefact?] | -27.0 | 0.4 | -10.6 | 6.7 | .
CCC(=O)c1ccc(OCC(=O)NC2(C#N)CCCCC2)cc1 | . | . | . | . | . | -2.5
Cc1ccccc1Cn1ccc(NC(=O)c2cnn3c2NC(c2ccccc2)CC3C(F)(F)F)n1 (stereo unspecified) | -0.3 | 3.7 | 16.5 | -14.7 | 0.4 | 75.2*
COCCN(CC(=O)NC1CCCCC1)C(=O)/C=C/C(=O)c1ccc(OC)cc1O | . | . | . | . | . | 89.3*
SMILES | Rev-RRE block | PLK1 PBD inh | cytoskel mod | PLK1 inh | FAK inh | E-sel TNF inh
CC(=O)Nc1ccc(S(=O)(=O)Nc2nccc(/C=C/c3ccc(Cl)cc3)n2)cc1 | . | . | . | . | . | 14.9
O=C(O)c1ccc(-n2nnnc2SCc2ccccc2F)cc1 | 6.3 | 28.6 | . | 59.0* | -12.9 | .
O=C(c1ccc(C(=O)N2CCCc3ccccc32)s1)N1CCCc2ccccc21 | 5.5 | -10.2 | 16.9 | -10.4 | 5.7 | .
CN1CCc2c(sc3c2C(=O)NC(c2cn(Cc4ccccc4)c4ccccc24)N3)C1 (stereo unspecified) | 79.1* | -23.9 | -0.2 | -9.0 | 10.3 | -9.6
C=CCOc1ccc(CNc2ccc3[nH]c(=O)[nH]c3c2)cc1 | . | . | . | . | . | -27.5
Cc1cc(=O)[nH]c(SCC(=O)NCc2ccco2)n1 | 5.6 | 5.7 | 31.3 | -10.3 | 8.0 | 100.0*
